Assays:
eight CYP enzymes = experiment: CYP inhibition; type: in vitro ADME; settings: 30 μM
PDC-3 = PDC-3 (Pseudomonas aeruginosa, UniProt P24735, T105A); experiment: β-Lactamase hydrolysis, PDC-3; type: biochemical, P. aeruginosa
Caco-2 = Caco-2 permeability; type: in vitro ADME
hERG = hERG (Homo sapiens, UniProt Q12809); experiment: hERG binding; settings: 30 μM
PER-2 = experiment: β-Lactamase hydrolysis, PER-2; type: biochemical; settings: PER-2, 200 nM enzyme, 100 μM 1
OXA-23 = OXA-23 (Acinetobacter baumannii, UniProt Q9L4P2); experiment: β-Lactamase hydrolysis, OXA-23; type: biochemical; settings: OXA-23, 200 nM enzyme, 100 μM 1
[1] = tested on: seven other tested ion channels; experiment: Other ion channels; type: binding; settings: 30 μM
[2] = tested on: primary human hepatocytes; experiment: Toxicity against primary human hepatocytes; type: cell-based; settings: maximum concentration 100 μM, 72 h incubation
OXA-24 = OXA-24 (Acinetobacter baumannii, UniProt Q8RLA6); experiment: β-Lactamase hydrolysis, OXA-24; type: biochemical; settings: OXA-24, 200 nM enzyme, 100 μM 1
KPC-2 = KPC-2 (Klebsiella pneumoniae, UniProt Q9F663); experiment: β-Lactamase hydrolysis, KPC-2; type: biochemical; settings: KPC-2, 200 nM enzyme, 100 μM 1
[3] = Plasma PK after IV administration in mice; type: in vivo; settings: CD-1, mouse, 50 mg/kg
How it was run: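 CD-1 mice in groups of 24 received 50 mg/kg IV with parallel sampling. Blood was taken by cardiac puncture under isoflurane into lithium heparin or K2EDTA tubes and kept on ice. Tubes were spun at 2500 × g for 15 min at 4 °C within 1 h, and plasma was stored at −70 °C. Samples were acetonitrile-precipitated and run by HPLC-MS/MS against a spiked-plasma calibration curve with internal standard. Parameters were derived by noncompartmental analysis.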

Gram-negative isolates = experiment: Abbreviated MIC panel of Gram-negative isolates; type: cell-based
How it was run: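 Broth microdilution MIC using iron-depleted cation-adjusted Mueller–Hinton broth, except where noted otherwise. The inoculum was lowered to 6 × 10^4 CFU/mL.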

[4] = tested on: K. pneumoniae (100 clinical isolates); settings: comparator MICs from the original studies; cited from earlier work
[5] = tested on: P. aeruginosa (197 clinical isolates); settings: comparator MICs from the original studies; cited from earlier work
[6] = IV bags, in 24 h after reconstitution; known, ref not given; cited from earlier work

Sequence of hERG (Q12809 whole entry): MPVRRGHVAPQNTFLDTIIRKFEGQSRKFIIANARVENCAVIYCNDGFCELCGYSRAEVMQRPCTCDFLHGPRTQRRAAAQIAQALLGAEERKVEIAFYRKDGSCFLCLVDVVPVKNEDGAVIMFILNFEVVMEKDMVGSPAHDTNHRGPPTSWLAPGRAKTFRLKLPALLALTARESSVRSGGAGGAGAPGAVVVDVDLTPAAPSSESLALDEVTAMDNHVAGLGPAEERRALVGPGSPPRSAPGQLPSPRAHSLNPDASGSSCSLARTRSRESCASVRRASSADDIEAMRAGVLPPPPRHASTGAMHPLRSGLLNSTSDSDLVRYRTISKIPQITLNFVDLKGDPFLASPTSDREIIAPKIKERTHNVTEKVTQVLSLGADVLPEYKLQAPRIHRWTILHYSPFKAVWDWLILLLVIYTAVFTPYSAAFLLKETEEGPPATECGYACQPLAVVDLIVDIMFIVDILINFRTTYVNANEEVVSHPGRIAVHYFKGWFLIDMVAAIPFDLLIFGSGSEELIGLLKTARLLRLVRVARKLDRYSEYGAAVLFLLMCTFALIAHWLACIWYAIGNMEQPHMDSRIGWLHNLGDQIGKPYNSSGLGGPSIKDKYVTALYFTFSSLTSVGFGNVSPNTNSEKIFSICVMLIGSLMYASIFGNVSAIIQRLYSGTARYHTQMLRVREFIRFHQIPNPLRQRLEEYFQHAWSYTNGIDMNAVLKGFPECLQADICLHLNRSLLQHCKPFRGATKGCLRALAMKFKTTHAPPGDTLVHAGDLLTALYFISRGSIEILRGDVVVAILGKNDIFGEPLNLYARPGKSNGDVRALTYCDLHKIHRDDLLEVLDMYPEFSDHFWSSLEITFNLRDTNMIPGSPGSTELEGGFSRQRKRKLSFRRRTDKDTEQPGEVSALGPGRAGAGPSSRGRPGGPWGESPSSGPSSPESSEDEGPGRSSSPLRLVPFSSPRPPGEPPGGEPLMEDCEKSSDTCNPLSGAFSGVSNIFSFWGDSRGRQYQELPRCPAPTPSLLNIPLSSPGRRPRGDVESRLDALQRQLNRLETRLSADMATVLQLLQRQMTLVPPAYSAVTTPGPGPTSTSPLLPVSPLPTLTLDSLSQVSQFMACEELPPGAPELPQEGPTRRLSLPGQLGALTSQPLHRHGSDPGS

## CC(C)(O/N=C(\C(=O)N[C@H]1CN2CC(C(=O)NCCN3C(=O)c4cc(O)c(O)cc4C3=O)=C(C(=O)O)N2C1=O)c1csc(N)n1)C(=O)O [Compound 1, (S,Z)-6-(2-(2-Aminothiazol-4-yl)-2-(((2-carboxypropan-2-yl)oxy)imino)acetamido)-2-((2-(5,6-dihydroxy-1,3-dioxoisoindolin-2-yl)ethyl)carbamoyl)-5-oxo-6,7-dihydro-1H,5H-pyrazolo[1,2-a]pyrazole-3-carboxylic Acid]
Eight CYP enzymes
  CYP inhibition: does not inhibit
PDC-3
  hydrolysis by β-lactamase: hydrolysis was not detected
Caco-2
  Caco-2 permeability: poor
hERG
  hERG binding: does not bind
PER-2
  hydrolysis by β-lactamase: hydrolysis was not detected
OXA-23
  hydrolysis by β-lactamase: hydrolysis was not detected
[1]
  ion channel binding: does not bind
[2]
  toxicity: not found
OXA-24
  hydrolysis by β-lactamase: hydrolysis was not detected
KPC-2
  hydrolysis by β-lactamase: hydrolysis was not detected
[3]
  clearance at 2 h: 14 mL/min/kg
  concentration at 2 h: > 1000 ng/mL

## CC(C)(O/N=C(\C(=O)N[C@H]1CN2CC(C(=O)NCCc3ccccc3)=C(C(=O)O)N2C1=O)c1csc(N)n1)C(=O)O [Compound 2, (S,Z)-6-(2-(2-Aminothiazol-4-yl)-2-(((2-carboxypropan-2-yl)oxy)imino)acetamido)-5-oxo-2-(phenethylcarbamoyl)-6,7-dihydro-1H,5H-pyrazolo[1,2-a]pyrazole-3-carboxylic Acid]
Gram-negative isolates
  MIC: > 64 µg/mL

## CC(C)(O/N=C(\C(=O)N[C@@H]1C(=O)N2C(C(=O)[O-])=C(C[n+]3ccccc3)CS[C@H]12)c1csc(N)n1)C(=O)O [ceftazidime (4), ceftazidime]
[4]
  MIC50: >64 µg/mL
  MIC90: >64 µg/mL
[5]
  MIC90: >16 µg/mL

## C[C@@H](O)[C@H]1C(=O)N2C(C(=O)O)=C(S[C@@H]3CN[C@H](C(=O)N(C)C)C3)[C@H](C)[C@H]12 [meropenem (6), meropenem]
[6]
  degradation after reconstitution: > 30%
[4]
  MIC90: >64 µg/mL
[5]
  MIC90: >8 µg/mL

— PMC7590959 (Journal of medicinal chemistry, 2020)
